# Measurements taken from ChEMBL document CHEMBL4321818, “Anti-biofilm Agents against Pseudomonas aeruginosa: A Structure-Activity Relationship Study of C-Glycosidic LecB Inhibitors” (J Med Chem, 2019).
# The source made the active and inactive calls. The calls are words filed in the database; no cut-off is given here.
# Assays:
# [1] = target: T1, Fucose-binding lectin PA-IIL (Pseudomonas aeruginosa (strain ATCC 15692 / DSM 22644 / CIP 104116 / JCM14847 / LMG 12228 / 1C / PRS 101 / PAO1), UniProt Q9HYN5); assay: Inhibition of N-(fluorescein-5-yl)-N'-(alpha-L-fucopyranosyl ethylen)thiocarbamide binding to Pseudomonas aeruginosa PAO1 LecB incubated for 22 to 24 hrs by fluorescence polarization assay
# Target sequence in this assay (Q9HYN5 whole entry): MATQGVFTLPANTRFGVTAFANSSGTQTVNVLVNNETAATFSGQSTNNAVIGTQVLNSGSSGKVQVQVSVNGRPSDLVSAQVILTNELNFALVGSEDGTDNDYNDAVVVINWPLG
# [2] = target: T1, Fucose-binding lectin PA-IIL; assay: Inhibition of N-(fluorescein-5-yl)-N'-(alpha-L-fucopyranosyl ethylen)thiocarbamide binding to Pseudomonas aeruginosa PA14 LecB incubated for 22 to 24 hrs by fluorescence polarization assay
# Target sequence in this assay (Q9HYN5 1-115): as the sequence (Q9HYN5 whole entry) above
# [3] = Intrinsic clearance in C57BL/6J mouse liver microsomes at 1 uM preincubated for 10 mins followed by NADPH addition and measured up to 45 mins by LC-MS/MS analysis; assay type: ADME, Microsome; settings: 0.75 h
# In short: (§1)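 Compound at 1 µM in 0.1 M phosphate buffer pH 7.4 with liver microsomes at 0.5 mg/mL. Preincubated 10 min, then started with an NADPH regenerating system. Sampled at 1–45 min at 37 °C and quenched in MeCN with internal standard. Supernatant analyzed by LC-MS/MS. CLint = −slope of ln(peak area ratio) vs time × 1000/protein concentration. CYP marker substrates served as quality control.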
# [4] = Intrinsic clearance in human liver microsomes at 1 uM preincubated for 10 mins followed by NADPH addition and measured up to 45 mins by LC-MS/MS analysis; assay type: ADME, Microsome; settings: 0.75 h; in short: as §1
# [5] = Stability in mouse plasma at 25 uM measured up to 120 mins by HPLC-MS analysis; assay type: ADME, cell-free; settings: 2 h
# In short: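 Compound from DMSO added to mouse plasma (pH 7.4, 37 °C) at 25 µM final. Incubated 0, 15, 30, 60, 90 and 120 min at 37 °C. Aliquots extracted with methanol containing internal standard and analyzed by HPLC-MS, normalized to internal standard and time 0. Procaine and propoxycaine served as unstable controls, procainamide (250 µM) as stable control. At least three independent repeats.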
# HepG2 [6] = assay: Cytotoxicity against human HepG2 cells assessed as reduction in cell viability up to 100 uM after 24 hrs by MTT assay; assay type: cell-based; settings: hepg2, 24 h
# In short: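 Hep G2 cells grown in DMEM with 10% heat-inactivated FCS at 37 °C, 5% CO2, seeded and grown to 75% confluency. Exposed to 0.01–100 µM compound (DMSO stock diluted in PBS, final DMSO 0.1%) for 24 h. Washed, then MTT at 1 mg/mL final for 3 h. Solubilized in 0.04 M HCl/2-propanol, read at 560 nm with 670 nm reference. Normalized as (A−B)/(C−B), with B the Triton X-100 (0.5%) control and C the vehicle control. At least three assays.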
# [7] = Protein binding in CD1 mouse plasma after 2 hrs by HPLC analysis relative to control; assay type: ADME, cell-free; settings: for fraction unbound at 2 h: CD1, mouse, read-out: PPB; for PPB: mouse, 2 h
# In short: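 Rapid equilibrium dialysis with compound at 100 µM final in pooled CD-1 mouse plasma, naproxen as control. Incubated 37 °C for 2 h at 800 rpm. Samples matrix-matched, extracted with cold MeCN/H2O (90:10) containing caffeine internal standard, and quantified by HPLC-MS/MS. %free = buffer/plasma chamber concentration × 100; %bound = 100 − %free.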
# [8] = Half life in CD1 mouse plasma at 10 mg/kg, po or ip after 24 hrs; assay type: ADME, organism-based
# Pseudomonas aeruginosa [9] = assay: Antibacterial activity against Pseudomonas aeruginosa PA14 transfected with pMP7605 plasmid at 100 uM after 23 hrs by fluorescence based confocal light microscopic analysis; assay type: functional, organism-based
# Pseudomonas aeruginosa [10] = assay: Antibiofilm activity against Pseudomonas aeruginosa PA14 transfected with pMP7605 plasmid at 100 uM after 48 hrs by fluorescence based confocal light microscopic analysis relative to control; assay type: functional; settings: PA14, 48 h
# In short: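 P. aeruginosa PA14 wild type carrying the mCherry plasmid pMP7605 was grown overnight in LB at 37 °C, then diluted to OD600 0.02 in M63 minimal medium. Compound (100 µM final, from DMSO stock) was added and cultures incubated 48 h at 30 °C. Biofilm biomass was quantified by confocal laser scanning microscopy versus DMSO control; means ± SD of three independent assays, Student's t test.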
# HepG2 [11] = assay: Cytotoxicity against human HepG2 cells assessed as cell viability at 100 uM after 24 hrs by MTT assay relative to control; assay type: cell-based; settings: hepg2, 24 h
# In short: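 Hep G2 cells in DMEM + 10% FCS were grown to 75% confluency, then exposed to compound (0.01–100 µM, 0.1% DMSO final) for 24 h at 37 °C, 5% CO2. MTT was added at 1 mg/mL final for 3 h and solubilised in 0.04 M HCl/2-propanol; A560 read with 670 nm reference. Normalised (A−B)/(C−B) to 0.5% Triton X-100 and vehicle controls; SD of ≥3 assays.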
# [12] = Solubility of compound in TBS/Ca containing 1% DMSO at 1 mM; settings: 1000 µM
compound,measurement,setting,value
COc1ccc(C#Cc2ccc(S(=O)(=O)NC[C@H]3O[C@@H](C)[C@@H](O)[C@@H](O)[C@@H]3O)s2)cc1,IC50,[1],1750 nM
same,IC50,[2],280 nM
Cc1ccc(S(=O)(=O)NC[C@H]2O[C@@H](C)[C@@H](O)[C@@H](O)[C@@H]2O)s1,IC50,[1],3530 nM
same,IC50,[2],560 nM
same,Intrinsic clearance (CLint),[3],10 µL/min/mg
same,Intrinsic clearance (CLint),[4],< 10 µL/min/mg
same,Stability,[5],Stable
same,Activity,HepG2 [6],Non-Toxic
same,fraction unbound at 2 h,[7],0.3 to 0.4
C[C@@H]1O[C@H](CNS(=O)(=O)c2ccco2)[C@@H](O)[C@H](O)[C@@H]1O,IC50,[1],3150 nM
same,IC50,[2],460 nM
C[C@@H]1O[C@H](CNS(=O)(=O)c2ccc(C#CCCc3ccccc3)s2)[C@@H](O)[C@H](O)[C@@H]1O,IC50,[1],3130 nM
same,IC50,[2],400 nM
C[C@@H]1O[C@H](CNS(=O)(=O)c2ccsc2)[C@@H](O)[C@H](O)[C@@H]1O,IC50,[1],1850 nM
same,IC50,[2],590 nM
C[C@@H]1O[C@H](CNS(=O)(=O)c2cccs2)[C@@H](O)[C@H](O)[C@@H]1O,PPB,[7],81%
same,half-life,[8],34 min
Cc1ccsc1S(=O)(=O)NC[C@H]1O[C@@H](C)[C@@H](O)[C@@H](O)[C@@H]1O,IC50,[1],1320 nM
same,IC50,[2],200 nM
C[C@@H]1O[C@H](CNS(=O)(=O)c2ccc(Br)s2)[C@@H](O)[C@H](O)[C@@H]1O,IC50,[1],3310 nM
same,IC50,[2],570 nM
C[C@@H]1O[C@H](CNS(=O)(=O)c2ccn(C)n2)[C@@H](O)[C@H](O)[C@@H]1O,IC50,[1],7010 nM
same,IC50,[2],730 nM
C[C@@H]1O[C@H](CNC(=O)c2cc3ccccc3o2)[C@@H](O)[C@H](O)[C@@H]1O,IC50,[1],10200 nM
same,IC50,[2],2410 nM
C[C@@H]1O[C@H](CNS(=O)(=O)c2ccc(C#Cc3ccccc3)s2)[C@@H](O)[C@H](O)[C@@H]1O,Activity,Pseudomonas aeruginosa [9],inactive
same,inhibition at 100 µM,Pseudomonas aeruginosa [10],> 90%
same,Intrinsic clearance (CLint),[3],< 10 µL/min/mg
same,Intrinsic clearance (CLint),[4],< 10 µL/min/mg
same,Stability,[5],Stable
same,Activity,HepG2 [11],64%
same,fraction unbound at 2 h,[7],0.3 to 0.4
Cc1cccc(C#Cc2ccc(S(=O)(=O)NC[C@H]3O[C@@H](C)[C@@H](O)[C@@H](O)[C@@H]3O)s2)c1,IC50,[1],1720 nM
same,IC50,[2],300 nM
Cc1cc(S(=O)(=O)NC[C@H]2O[C@@H](C)[C@@H](O)[C@@H](O)[C@@H]2O)c(C(F)(F)F)o1,IC50,[1],3470 nM
same,IC50,[2],460 nM
CO[C@H]1O[C@H](CNS(=O)(=O)c2cccs2)[C@@H](O)[C@H](O)[C@@H]1O,fraction unbound at 2 h,[7],0.3 to 0.4
Cc1csc(S(=O)(=O)NC[C@H]2O[C@@H](C)[C@@H](O)[C@@H](O)[C@@H]2O)c1,IC50,[1],2550 nM
same,IC50,[2],320 nM
C[C@@H]1O[C@H](CNC(=O)c2ccccc2)[C@@H](O)[C@H](O)[C@@H]1O,IC50,[1],8730 nM
same,IC50,[2],3540 nM
Cc1cc(S(=O)(=O)NC[C@H]2O[C@@H](C)[C@@H](O)[C@@H](O)[C@@H]2O)c(C)s1,Activity,Pseudomonas aeruginosa [9],inactive
same,inhibition at 100 µM,Pseudomonas aeruginosa [10],> 80%
same,Intrinsic clearance (CLint),[3],< 10 µL/min/mg
same,Intrinsic clearance (CLint),[4],< 10 µL/min/mg
same,Stability,[5],Stable
same,Activity,HepG2 [6],Non-Toxic
same,fraction unbound at 2 h,[7],0.3 to 0.4
Cc1cc(C)c(S(=O)(=O)NC[C@H]2O[C@@H](C)[C@@H](O)[C@@H](O)[C@@H]2O)c(C)c1,PPB,[7],73%
same,half-life,[8],17 min
CCc1ccc(S(=O)(=O)NC[C@H]2O[C@@H](C)[C@@H](O)[C@@H](O)[C@@H]2O)s1,IC50,[1],4020 nM
same,IC50,[2],380 nM
C[C@@H]1O[C@H](CNS(=O)(=O)c2cc(Cl)c(Cl)s2)[C@@H](O)[C@H](O)[C@@H]1O,Intrinsic clearance (CLint),[3],< 10 µL/min/mg
same,Intrinsic clearance (CLint),[4],< 10 µL/min/mg
same,Stability,[5],Stable
same,Activity,HepG2 [6],Non-Toxic
Cc1ccccc1C#Cc1ccc(S(=O)(=O)NC[C@H]2O[C@@H](C)[C@@H](O)[C@@H](O)[C@@H]2O)s1,IC50,[1],1620 nM
same,IC50,[2],270 nM
CO[C@H]1O[C@H](CNS(=O)(=O)c2c(C)cc(C)cc2C)[C@@H](O)[C@H](O)[C@@H]1O,fraction unbound at 2 h,[7],0.3 to 0.4
C[C@@H]1O[C@H](CNS(=O)(=O)c2ccc(/C=C\c3ccccc3)s2)[C@@H](O)[C@H](O)[C@@H]1O,IC50,[1],2320 nM
same,IC50,[2],440 nM
Cc1oncc1S(=O)(=O)NC[C@H]1O[C@@H](C)[C@@H](O)[C@@H](O)[C@@H]1O,Intrinsic clearance (CLint),[3],< 10 µL/min/mg
same,Intrinsic clearance (CLint),[4],< 10 µL/min/mg
same,Stability,[5],Stable
same,Activity,HepG2 [6],Non-Toxic
same,fraction unbound at 2 h,[7],0.3 to 0.4
Cc1ccc(C#Cc2ccc(S(=O)(=O)NC[C@H]3O[C@@H](C)[C@@H](O)[C@@H](O)[C@@H]3O)s2)cc1,IC50,[1],1720 nM
same,IC50,[2],350 nM
C[C@@H]1O[C@H](CNC(=O)c2ccc(-c3ccccc3)s2)[C@@H](O)[C@H](O)[C@@H]1O,solubility,[12],Insoluble
